Screening results deposited in PubChem BioAssay by several laboratories.
HSF1 inh – HSF1 inhibition; NIH3T3-HGL HSE-luciferase, MG132-induced, luminescence 8 h; hits give low values; activity change, negative = inhibition, % at 7.5 µM (by protocol); hit rate 0.77% among 300,000; AID 2098;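 active = more than half of replicate wells show activity change below -50%, luminescence cut by over half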;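 also: luciferase reports HSF-1 transcriptional activity via heat shock element; 0% = median of DMSO wells and -100% = zero luminescence signal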
GPR7 antag – human neuropeptides B/W receptor 1 antagonism; AID 1861; GPR7-expressing cells, fluorescence antagonist assay; hit rate 1.1% among 290,000; inhibition, % at 4.4 µM; in the data active = inhibition above about 16%, passing the limit was not always enough;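 also: cells stimulated with the agonist NPW; 0% = agonist with vehicle and 100% = vehicle without agonist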
Target sequence (P48145 whole entry, looked up): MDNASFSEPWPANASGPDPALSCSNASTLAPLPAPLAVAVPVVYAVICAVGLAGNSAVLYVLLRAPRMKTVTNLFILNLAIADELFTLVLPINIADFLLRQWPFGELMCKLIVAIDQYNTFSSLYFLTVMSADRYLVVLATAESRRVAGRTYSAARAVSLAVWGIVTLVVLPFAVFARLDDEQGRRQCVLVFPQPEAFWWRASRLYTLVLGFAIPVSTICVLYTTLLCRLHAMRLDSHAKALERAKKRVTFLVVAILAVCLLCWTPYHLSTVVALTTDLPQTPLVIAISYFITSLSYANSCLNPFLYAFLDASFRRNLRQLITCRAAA
T cruzi repl – blocks replication of Trypanosoma cruzi | T. cruzi beta-gal in NIH3T3, luminescence, 90 h | hit rate 1.4% among 300,000 | inhibition, % (concentration not given with the values);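 active = mean inhibition across valid replicates above about 55%, limit read from the data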;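 also: signal also drops with host cell toxicity which is not excluded here; 0% = plate median of DMSO wells and 100% = zero luminescence signal; higher percent means less beta-gal luminescence so fewer parasites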
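Read-out: Parasite load inhibition, % | Test system: Mouse NIH/3T3 fibroblasts infected with β-gal-expressing T. cruzi Tulahuen C4 | Amount: 5,000 cells/well | Medium: DMEM, 2% fetal bovine serum | Signal: GalScreen β-gal luminescence, detergent lysis, 60 min | Timing: 3 h attach, ≥90 h co-culture | Also added: Tulahuen C4 trypomastigotes, 5000/well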
697 NFkB inh – inhibitors of the PMA/ionomycin-induced NF-kB reporter in 697 B cells; 697 B-cell NF-kB luciferase reporter, 16 h; inhibition, % at 4 µM; hit rate 0.33% among 330,000; in the data active = inhibition above about 35%
HSF-1 act – increases HSF-1 driven luciferase reporter signal; NIH3T3-HGL HSF-1 luciferase reporter, MG132, 8 h; 100% = twice DMSO control signal; activation, % at 9 µM; hit rate 1.7% among 300,000;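 active = mean replicate activation of at least 50% with a set share of replicates each reaching 50%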;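 also: 0% = median of the neutral control wells and 100% = twice that signal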
Jurkat NFkB inh – lowers PMA/ionomycin-induced NF-kB signal in Jurkat cells | PMA/ionomycin-induced NF-kB luciferase reporter, luminescence | inhibition, % at 4 µM | AID 435003 | hit rate 0.53% among 330,000; in the data active = inhibition above about 50%
Jurkat NFkB conf – lowers PMA/ionomycin-induced NF-kB signal in Jurkat cells; Jurkat NF-kB luciferase, 16 h; inhibition, % at 4 µM; hit rate 27% among 2,700; AID 435020; shares compounds with Jurkat NFkB inh;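 active = inhibition reaching about 45% at 4 µM in either replicate, limit read from the data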;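 also: plate controls were PMA/ionomycin stimulated DMSO wells for no effect and unstimulated DMSO wells for full effect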
Numbers without * were called inactive; u = inconclusive; x = no result shown. This is a sample that favours compounds with a hit; in the whole collection about 4.8% have one here.

SMILES | HSF1 inh | GPR7 antag | T cruzi repl | 697 NFkB inh | HSF-1 act | Jurkat NFkB inh | Jurkat NFkB conf
Cc1ccc2c(c1)N(C)/C(=C/c1cccc[n+]1C)S2 | -4 | 2 | 76* | 9 | -8 | 75* | 17
CCOCCCN(C)C1CCN(C(=O)c2oc3ccccc3c2NC(=O)c2ccc([N+](=O)[O-])cc2)CC1 | -1 | -17 | -12 | -7 | -6 | 7 | x
COc1ccc(/C=C/c2nc(N)nc(-c3ccccc3O)n2)cc1 | -3 | -2 | 7 | -8 | 13 | -21 | x
Cc1cccc(N2CCN(C(=O)c3cccc(N4CCCC4=O)c3)C(C)C2)c1 (stereo not given) | -11 | 21 | -18 | -14 | 5 | 56* | 17
Cc1ccc2c(c1)-n1c(nc3ccc(C)cc3c1=O)C(Cc1ccccc1)NC2=O (stereo not given) | x | x | x | -8 | x | 9 | x
CNC[C@H](CC1CCCCC1)NC[C@H](Cc1ccccc1)NCCC12CC3CC(CC(C3)C1)C2 | 1 | 8 | 46 | 21 | 5 | 91* | 45
O=C(N1CCOCC1)C12CC3CC(C1)CC(C(=O)N1CCOCC1)(C3)C2 | 1 | -9 | -1 | -4 | -6 | -6 | x
Cc1c(C(=O)N2CCN(c3ccc([N+](=O)[O-])cc3)CC2)oc2ccccc12 | x | x | x | 14 | x | 51* | 32
CCC(=O)Nc1ccc(C(=O)COC(=O)Cc2ccsc2)cc1 | x | x | x | -1 | x | 4 | x
CCOc1ccc(N(CC(=O)Nc2ccccc2C)S(=O)(=O)c2c(C)noc2C)cc1 | -4 | 7 | -29 | -62 | -5 | 58* | 46*
O=C(CSc1nnc(CNC(=O)c2ccc(F)cc2)o1)NCCc1ccccc1 | -6 | -12 | -8 | -25 | 6 | 5 | x
NC(=O)c1ccccc1NC(=O)c1ccc2ccccc2c1 | 46 | -18 | -1 | -224 | 66* | -175 | -105
COc1cc2nc(NC(=O)c3ccco3)sc(=O)c2cc1OC | 13 | -10 | -10 | 24 | 30 | 80* | 89*
COc1ccc(-c2cc3ccc(OCC(C)=O)cc3oc2=O)cc1OC | 24 | -7 | -27 | -52 | 29 | -71 | x
COc1ccc(C2CC(c3ccc4ccccc4c3)=NN2C(=O)COC(=O)C2CCC(=O)N2)cc1 (stereo not given) | 5 | 15 | 2 | -169 | u | -196 | -133
Cc1cc(C(=O)Nc2sc3c(c2C#N)CCCCC3)cs1 | 11 | -4 | 17 | -179 | 16 | -186 | -105
O=C(/C=C/c1ccc(O)c(O)c1)NC(=O)c1ccccc1O | 13 | 1 | -40 | -51 | 27 | -7 | x
Cc1ccnc(Nc2nc(-c3sc(C)nc3C)cs2)c1 | 2 | x | 20 | -166 | 30 | 4 | x
Cc1ccc(F)cc1NC(=O)C12CC3CC(C1)CC(n1cnc([N+](=O)[O-])n1)(C3)C2 | 8 | 11 | 48 | 3 | 38 | 5 | x
Cc1ccc2oc(-c3ccc(C)c(NC(=S)NC(=O)c4cccs4)c3)nc2c1 | -23 | -12 | -27 | -226 | -27 | -170 | -86
O=C(COC(=O)c1cc(S(=O)(=O)N2CCCC2)ccc1O)Nc1ccc(F)cc1F | x | x | x | 18 | x | 70* | 25
CC[n+]1ccc(C(=O)NCc2ccccc2)cc1 | -6 | -7 | -3 | 2 | 3 | -13 | x
Cc1cccc(N2CCN(Cc3cn(C)nc3-c3ccccc3F)CC2)n1 | 1 | 10 | -64 | -30 | -12 | 54* | 28
Cc1cc(S(=O)(=O)NCc2ccccc2)ccc1OCC(=O)NCC1CCCO1 (stereo not given) | -5 | -11 | -10 | 23 | 5 | 2 | x
CC(C)C(=O)Nc1cccc(NC(=S)NC(=O)c2ccc(Cl)cc2)c1 | 10 | 18 | -11 | -39 | 17 | -15 | x
SMILES | HSF1 inh | GPR7 antag | T cruzi repl | 697 NFkB inh | HSF-1 act | Jurkat NFkB inh | Jurkat NFkB conf
COc1cc(C(=O)NCCOc2ccc(F)cc2)c(Br)c(OC)c1OC | -2 | -2 | -10 | -2 | 16 | -10 | x
CC(=O)c1sc2c(c1OC(=O)c1ccc(Cl)cc1Cl)c(=O)n(-c1ccccc1)c(=S)n2-c1ccccc1 | 11 | 1 | 8 | -15 | -5 | 69* | 87*
CCCCCCSc1ccc(-c2nc3ccc(Cl)cn3c2NCCCC)cc1OC | x | x | x | -54 | x | -5 | x
O=C1COc2ccc(C(=O)COc3ccc(Cl)cc3Br)cc2N1 | 6 | x | 9 | -2 | 21 | 2 | x
N[C@@H](Cc1ccc(O)cc1)c1nnc([C@H](CC(=O)O)NC(=O)C2CCNCC2)o1 | -4 | 8 | -27 | 14 | -2 | 8 | x
c1ccc(OCc2nc3ccccc3[nH]2)cc1 | 13 | -9 | -6 | -71 | 32 | -49 | x
O=C(N/N=C\c1c(O)ccc2ccccc12)c1cncc(Br)c1 | -16 | 29 | 65* | -8 | -21 | 52* | 79*
Cc1ccc2c(c1)N(CC(=O)NCCCN1CCOCC1)C(=O)C(C(C)C)O2 (stereo not given) | -2 | x | -9 | -22 | -10 | -6 | x
CCOC(=O)c1cc(C#N)c(N2CCCNCC2)nc1C(F)(F)F | 2 | -2 | 32 | -2 | -7 | 17 | x
Cc1cc(C)cc(NC(=O)c2ccc([N+](=O)[O-])o2)c1 | 41 | -7 | 20 | 25 | u | 87* | 48*
CC(=O)N(Cc1nc2sc(C)c(C)c2c(=O)[nH]1)C1CCCC1 | -2 | -6 | -4 | 7 | -9 | -3 | x
O=C(CSc1ncnc2ccccc12)c1cccs1 | 33 | -9 | 1 | -70 | 60* | -157 | -62
COc1ccc(OC2CCN(C(=O)Nc3ccc(C)cc3)CC2)cc1 | 0 | 28 | -8 | -8 | 0 | -1 | x
CCC(=O)N/C(=N/c1nc(C)cc(C)n1)Nc1ccc(C)cc1 | -5 | 9 | 6 | 1 | 25 | 8 | x
O=C(Nc1cccnc1)c1ccc(F)cc1 | -1 | -4 | -9 | 3 | -6 | 0 | x
CCCCCCOc1ccc(/C=C/C(=O)N2CCOCC2)cc1OC | 4 | -9 | -1 | 2 | 17 | 4 | x
CC1CN(c2ncnc3c2cnn3-c2ccc(Cl)cc2)CC(C)O1 (stereo not given) | -28 | -13 | 16 | -197 | -31 | -187 | -71
O=C(c1ccccc1NS(=O)(=O)c1ccc(Br)cc1)N1CCOCC1 | -3 | -4 | -1 | 18 | 4 | 8 | x
